Paper PMC7114156 (Antiviral Research, 2009)
Where “and” joins values, the source holds several entries; their conditions need not be identical. Equal entries are not always repeated. Entries after “also recorded” stand apart in the source; their conditions may differ. Where two headings read alike, the source gives them in different places.

Key:
adenovirus type 5 = assay: Adenovirus assay: adenovirus-5 replication in HFF cells, viral DNA by qPCR; type: cell-based; conditions: Ad5 in HFF cells, MOI 3, 72 h
IM9 cells = assay: Growth of IM9 cell line; type: cell-based, human
B-LCL 5/2/1 = assay: Growth of B-LCL 5/2/1; type: cell-based, human
MT4 cells [1] = assay: Growth of MT4 cell line; type: cell-based, human; conditions: for EC50: K ∼ EC50
W12-20850 cells = assay: Growth of W12-20850 cells, MTS; type: cell-based, human
In short: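 For the time course, test compound was added at time zero to cells growing in 96-well plates. Growth was followed as rate of MTS reduction over 3 days from day zero, with untreated controls alongside.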

HPV-16 = assay: HPV DNA by qPCR in W12-20850 cells; type: cell-based
HKC/HPV16 cells = assay: Growth of HKC/HPV16 cells, MTS; type: cell-based, human
HeLa = assay: Growth of HeLa; type: cell-based, human; conditions: 72 h
In short: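 Cell lines carrying integrated viral genomes were plated in 96-well plates in medium with test compound. Growth was read by ATP luminescence (CellTiter-Glo) for HEK293 and WI38 VA13, and by MTS reduction (A490 after 2 h at 37 °C) for Namalwa, W12 20861, SiHa, Caski and HeLa. K and Imax came from a fit to a modified Hill equation.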

Huh7 = assay: Growth of Huh7, MTS; type: cell-based, human
In short: (§1)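 Cells were plated in 96-well plates in medium holding serial dilutions of test compound, 1 nM to 10 μM, with DMSO ≤1% (v/v) final. Growth was read by MTS after 72 h at 37 °C: 2 h with reagent plus phenazine methosulfate, then A490. K and Imax came from a fit to a modified Hill equation. Vero cells are African Green monkey.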

Jurkat = assay: Growth of Jurkat, MTS; type: cell-based, human; conditions: 72 h
In short: as §1

U937 = assay: Growth of U937, MTS; type: cell-based, human
In short: as §1

BJAB = assay: Growth of BJAB, MTS; type: cell-based, human; conditions: 72 h
In short: as §1

[2] = Growth of resting CD4 T cells, CTG; type: cell-based; conditions: human
In short: (§2)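 Primary cells were plated in 96-well plates with serial dilutions of test compound, 3 nM to 100 μM, for 72 h at 37 °C. Read-out was CTG for resting B and CD4 T cells and MTS for PBMC, WI38 and HUVEC. Purity was 90–95% for B cells and 97% for CD4 cells. Activated PBMCs were stimulated with phytohemagglutinin plus IL2.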

[3] = Growth of WI38 fibroblasts, MTS; type: cell-based; conditions: human
In short: as §2

[4] = Growth of HUVEC endothelial cells, MTS; type: cell-based; conditions: human
In short: as §2

MT4 cells [5] = assay: Apoptosis assay; type: cell-based, human; conditions: MT4, 20 h exposure
In short: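 Apoptosis read as cytoplasmic histone-associated DNA fragments with a Cell Death Detection ELISA kit. Exposure was 20 h for IM9 and MT4 and 40 h for W12 and U937. A405 was read kinetically at 30 °C, and the rate per hour came from linear regression of the linear portion. A Fas-activating antibody was the positive control.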

[6] = test system: a variety of unrelated viruses; assay: Replication of a variety of unrelated viruses in vitro; type: cell-based
primary cells = assay: Growth of primary cells; type: cell-based, human; conditions: at concentrations below 1 μM
EBV = assay: Viral yield in IM9 cells by quantitative PCR; type: cell-based; conditions: data not shown
[7] = Homo sapiens, read-out: K, Growth, MTS
[8] = Homo sapiens, read-out: K, growth, MTS

In the case of `O=C(N[C@@H]1CCCc2c1[nH]c1ccc(Cl)cc21)c1ccccn1` [GSK983, N-[(1R)-6-Chloro-2,3,4,9-tetrahydro-1H-carbazol-1-yl]-2-pyridinecarboxamide], the “Imax, viral DNA by qPCR” value (adenovirus type 5) is reported as 100%, the EC50 (IM9 cells; Homo sapiens, IM-9, 72 h, read-out: K, cell line growth) is reported as 16 ± 2 nM and the Selectivity index (IM9 cells; IM9 (EBV) vs activated B cell) is reported as >620 ± 80. For the same molecule, the “Outcome of growth inhibition over time” value (IM9 cells; IM9, 3 days, higher concentrations) was “cell death”, the Selectivity index (B-LCL 5/2/1; B-LCL 5/2/1 (EBV) vs activated B cell) was >700 ± 15 and the “Imax, cell line growth” value (B-LCL 5/2/1; B-LCL 5/2/1 (EBV), CTG, 72 h) was 93 ± 1%. For the same molecule, the EC50 (B-LCL 5/2/1; Homo sapiens, 72 h, read-out: K, cell line growth) was 14 ± 0.3 nM, the EC50 (MT4 cells [1]; Homo sapiens, MT4, 72 h, read-out: K, cell line growth, MT4 (HTLV1), CTG, 72 h) was 8 nM and the Selectivity index (MT4 cells [1]; MT4 (HTLV1) vs activated CD4 T cell) was 7600 ± 1000. The EC50 (MT4 cells [1]; read-out: K, cell line growth, MT4 (HTLV1), CTG, 72 h) was 7.5 ± 0.6 nM, the EC50 (W12-20850 cells; Homo sapiens, W12-20850, 96 h, read-out: K, Growth, MTS) was 11 ± 2 nM and the “Outcome of growth inhibition over time” value (W12-20850 cells; W12, 3 days, rate of MTS reduction) was “cytostasis”. The “Imax, Growth, MTS” value (W12-20850 cells; W12-20850, 4 days) was 60% and 60 ± 7%, the Selectivity index (HPV-16; HPV DNA qPCR in W12-20850 vs HKC) was 12,000 ± 4,000 and the “Imax, HPV DNA, qPCR” value (HPV-16; W12-20850, HPV type 16) was 85 ± 2%. For the same molecule, the EC50 (HPV-16; W12-20850, read-out: K, HPV DNA, qPCR) was 3.3 ± 0.5 nM, the “HPV copy number, expressed as HPV genomes per actin gene” value (HPV-16; W12 cells, at 100 nM GSK983, reduced from 460) was 150 HPV genomes per actin gene and the “Imax, Growth, MTS” value (HKC/HPV16 cells; HKC/HPV16) was 59 ± 1%. For the same molecule, the EC50 (HKC/HPV16 cells; [7]) was 3 ± 0.4 nM, the “Imax, Growth, MTS” value (HeLa; HPV 18 integrated) was 50 ± 0.8% and the EC50 (HeLa; [7]) was 20 ± 2 nM. The EC50 (Huh7; Homo sapiens, Huh-7, 72 h, read-out: K, growth, MTS) was 41 ± 10 nM, the “Imax, Growth, MTS” value (Huh7; Huh7, liver epithelial, 72 h) was 26 ± 1% and the EC50 (Jurkat; [8]) was 52 ± 3 nM. The “Imax, Growth, MTS” value (Jurkat; T lymphoblast) was 51 ± 1%, the EC50 (U937; Homo sapiens, U-937, 72 h, read-out: K, growth, MTS) was 26 ± 4 nM and the “Outcome of growth inhibition over time” value (U937; U937, 3 days, rate of MTS reduction) was “cytostasis”. The “Imax, Growth, MTS” value (U937; U937, monocyte, 72 h) was 55 ± 2%, the “Imax, Growth, MTS” value (BJAB; B lymphoblast) was 84 ± 1.5% and the EC50 (BJAB; [8]) was 9 ± 0.6 nM. For the same molecule, the CC50 at 72 h [2] was 60 µM, the CC50 at 72 h [3] was 90 µM and the CC50 at 72 h [4] was > 10 µM. For the same molecule, the Apoptosis (MT4 cells [5]) was “induced apoptosis”, the “Observed maximum inhibition of viral DNA” value ([6]; productive or episomal infections) was 86–99% and the EC50 ([6]; read-out: EC50 values, replication of a variety of unrelated viruses in vitro) was 5 to 20 nM. The “Inhibition of growth of primary cell types” value (primary cells) was “None of the primary cell types tested was significantly inhibited; also recorded: does not impact the growth” and the “Viral yield in IM9 cells by quantitative PCR” value (EBV) was “decrease in parallel with inhibition of cell growth”.
